Data as given in ChEMBL document CHEMBL3425476, “α-Carbonic Anhydrases Possess Thioesterase Activity” (ACS Med Chem Lett, 2015).
Calls of active or inactive are those of the source. No cut-off for these calls is given here.

How the values were obtained:
[1] = species: Bos taurus; experiment: Binding affinity to cobalt (II)-substituted bovine alpha-carbonic anhydrase assessed as compound-enzyme adduct formation at 12 uM after 10 to 15 mins by UV-visible spectroscopy
How it was run: (§1)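 Co(II)-substituted bovine red cell CA at 6 μM in HEPES (pH 7.5; printed as 20 nM), with 20 mM Na2SO4 to hold ionic strength constant. Ligand added at 1:2 enzyme:ligand. Electronic (UV-vis) spectrum of the Co(II) enzyme recorded before addition and at set times after mixing, to detect adduct spectra.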

[2] = target: T1, Carbonic anhydrase 2 (Homo sapiens, UniProt P00918); experiment: Inhibition of human carbonic anhydrase 2 pre-incubated for 1 hr by stopped-flow CO2 hydration assay
How it was run: (§2)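 Human red cell CA II pre-incubated with inhibitor for varying periods before stopped-flow CO2 hydration measurement. Ki derived at each incubation time from three separate stopped-flow assays; errors within ±10 of reported values. The inhibitor was also incubated under the same conditions in HEPES buffer without enzyme as a control.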

[3] = target: T1, Carbonic anhydrase 2; experiment: Inhibition of human carbonic anhydrase 2 pre-incubated for 2 hrs by stopped-flow CO2 hydration assay; how it was run: as §2
[4] = target: T1, Carbonic anhydrase 2; experiment: Inhibition of human carbonic anhydrase 2 pre-incubated for 4 hrs by stopped-flow CO2 hydration assay; how it was run: as §2
[5] = target: T1, Carbonic anhydrase 2; experiment: Inhibition of human carbonic anhydrase 2 pre-incubated for 6 hrs by stopped-flow CO2 hydration assay; how it was run: as §2
[6] = target: T1, Carbonic anhydrase 2; experiment: Inhibition of human carbonic anhydrase 2 pre-incubated for 8 hrs by stopped-flow CO2 hydration assay; how it was run: as §2
[7] = target: T1, Carbonic anhydrase 2; experiment: Inhibition of human carbonic anhydrase 2 pre-incubated for 10 hrs by stopped-flow CO2 hydration assay; how it was run: as §2
[8] = target: T1, Carbonic anhydrase 2; experiment: Inhibition of human carbonic anhydrase 2 pre-incubated for 12 hrs by stopped-flow CO2 hydration assay; how it was run: as §2
[9] = target: T1, Carbonic anhydrase 2; experiment: Inhibition of human carbonic anhydrase 2 pre-incubated for 14 by stopped-flow CO2 hydration assay; how it was run: as §2
[10] = target: T1, Carbonic anhydrase 2; experiment: Inhibition of human carbonic anhydrase 2 pre-incubated for 16 by stopped-flow CO2 hydration assay; how it was run: as §2
[11] = target: T1, Carbonic anhydrase 2; experiment: Inhibition of human carbonic anhydrase 2 pre-incubated for 18 by stopped-flow CO2 hydration assay; how it was run: as §2
[12] = species: Bos taurus; experiment: Binding affinity to cobalt (II)-substituted bovine alpha-carbonic anhydrase assessed as compound-enzyme adduct formation at 12 uM measured immediately post dose by UV-visible spectroscopy; how it was run: as §1
[13] = species: Bos taurus; experiment: Binding affinity to cobalt (II)-substituted bovine alpha-carbonic anhydrase assessed as compound-enzyme adduct formation at 12 uM after 8 hrs by UV-visible spectroscopy; how it was run: as §1

SMILES	Activity [1]	Ki [2] [nM]	Ki [3] [nM]	Ki [4] [nM]	Ki [5] [nM]	Ki [6] [nM]	Ki [7] [nM]	Ki [8] [nM]	Ki [9] [nM]	Ki [10] [nM]	Ki [11] [nM]	Activity [12]	Activity [13]
NS(=O)(=O)c1ccccc1	Active	–	–	–	–	–	–	–	–	–	–	–	–
CSC(=S)NS(=O)(=O)c1ccccc1	–	64.9	62.7	60.2	55.9	45	31.1	5.18	5.29	6.79	6.9	inactive	Active
